Data as given in publication PMC4493896 (Journal of Medicinal Chemistry, 2015).

Columns and labels:
[1] = system: CREB-mediated gene transcription; assay: CREB Renilla luciferase; format: cell-based; conditions: HEK 293T cells
[2] = system: A549, MCF-7, MDA-MB-231, MDA-MB-468 cells; assay: MTT assay, statements across the cancer cell line panel; format: cell-based; conditions: 72 h
How it was run: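 Cells in DMEM with nonessential amino acids and 10% FBS (37 °C, 5% CO2) attached overnight, then took test compound at a range of concentrations up to 100 μM for 72 h. MTT (0.5 mg/mL in complete medium) was added for 3 h at 37 °C, formazan dissolved in DMSO, A570 read. Growth = 100×(At−A0)/(Ac−A0), with time-0 and medium-treated controls.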

cancer and normal cells = conditions: same assay conditions; cited from earlier work
Nurr1/NR4A2 mRNA = assay: qRT-PCR of endogenous CREB target gene in HEK 293T cells; format: cell-based; conditions: forskolin 10 μM

With `Cl.NCCCOc1cc2ccccc2cc1C(=O)NCCCOc1cc2ccccc2cc1C(=O)Nc1ccc(Cl)cc1` [Compound 3b, 3-(3-Aminopropoxy)-N-(3-((3-((4-chlorophenyl)carbamoyl)naphthalen-2-yl)oxy)propyl)-2-naphthamide Hydrochloride] the “decrease of CREB inhibition activity in comparison to 3a” value [1] was “about 2 fold”.
For `Cl.O=C(NCCCOc1cc2ccccc2cc1C(=O)Nc1ccc(Cl)cc1O)c1cc2ccccc2cc1OCCCN1CCOCC1` [Compound 3e, N-(4-Chloro-2-hydroxyphenyl)-3-(3-(3-(3-morpholinopropoxy)-2-naphthamido)propoxy)-2-naphthamide Hydrochloride], the “growth inhibition activity in the other three cancer cell lines” value ([2]; A549, MCF-7, MDA-MB-231, MTT) was “no activity”.
For `O=C(NCCCOc1cc2ccccc2cc1C(=O)Nc1ccc(Cl)cc1O)c1cc2ccccc2cc1OCCCO` [Compound 3g, N-(4-Chloro-2-hydroxyphenyl)-3-(3-(3-(3-hydroxypropoxy)-2-naphthamido)propoxy)-2-naphthamide], the GI50 ([2]; read-out: GI50 values, range over all four cancer cell lines) was 10.2 to 82.7 µM.
In the case of `COc1cccc2c1C(=O)c1c(O)c3c(c(O)c1C2=O)C[C@@](O)(C(=O)CO)C[C@@H]3O[C@H]1C[C@H](N)[C@H](O)[C@H](C)O1` [doxorubicin], the “differential toxicity between cancer and normal cells” value (cancer and normal cells) is listed as “did not show differential toxicity”.
For `C=C[C@@]1(C)CC(=O)[C@]2(O)[C@@]3(C)[C@@H](O)CCC(C)(C)[C@@H]3[C@H](O)[C@H](OC(C)=O)[C@@]2(C)O1` [forskolin], the “stimulation of Nurr1/NR4A2 level” value (Nurr1/NR4A2 mRNA) was about 31 fold.
